Only a selection was taken, and hits are over-represented in it overall.
Yeast growth inh = growth inhibitors of yeast BB579 in restrictive medium, primary screen, yeast lifespan-shortening project, S. cerevisiae | OD615, 48 h | inhibition, % at 10 µM | hit rate 0.51% among 140,000 | AID 804, 2007;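 active means inhibition above a set limit, 3 SD over the mean compound inhibition, cut at about 44% in these data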
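Assay system: S. cerevisiae DeaD strain BB579 yeast. Medium: CSMM-D restrictive synthetic medium containing dextrose (glucose). Times: 4 h cell preincubation, 48 h compound exposure, 30 °C humidified. Signal: OD615 turbidity measurement. Benchmarks: positive control amphotericin B 10 µg/mL.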
Yeast lifespan up = compounds extending yeast replicative lifespan, primary screen, S. cerevisiae, OD615; S. cerevisiae growth with nicotinamide; deaD strain in restrictive glucose medium; inhibition of the nicotinamide effect, % at 10 µM; hit rate 0.68% among 130,000;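 active means inhibition above a set limit, placed 3 SD over the median of all compounds, cut at about 26% in these data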;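 further: 0% = nicotinamide-treated wells and 100% = cells grown without nicotinamide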
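assay system = DeaD-strain S. cerevisiae | measured by = absorbance at 615 nm | probe or stimulus = nicotinamide 1.5 mM | buffer or medium = CSMM-D glucose medium, restrictive | times = 48 h at 30 °C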
PostGolgi yeast = phenotypic screen on post-Golgi transport, primary screen; post-Golgi transport phenotypic cell assay; inhibition, % at 10 µM; hit rate 0.9% among 98,000; AID 739, 2007;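 further: yeast cells grown in 1536-well plates; yeast grown about 18 h at 30C before absorbance read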
PostGolgi ctrl = growth inhibition of yeast control strain, primary screen, counter-screen for post-Golgi transport modulator project | inhibition, % at 10 µM | hit rate 5% among 98,000 | efflux-deficient yeast background strain, growth absorbance A615, 16 h
Active calls of the source: *; / = not tested or not shown. Unless noted, no stated cut-off is given here; in the data, active means inhibition above about 30%; inactive means the rest.

SMILES	Yeast growth inh	Yeast lifespan up	PostGolgi yeast	PostGolgi ctrl
Cc1nn(CCOc2ccccc2)c(=O)n1-c1c(F)cccc1F	-29	-15	-7	6
Cc1ccc(SCCC(=O)NCCSCc2ccccc2C)cc1	-21	-1	7	54*
Cc1sc(NC(=O)CSc2nnc(-c3ccccc3)o2)c(C#N)c1C	-17	-9	0	46*
CC(C)NC(=S)N1CCN(c2ncccn2)CC1	-42	1	/	/
CCOc1ccc(S(=O)(=O)Nc2ccc(O)c(Sc3ncn[nH]3)c2)cc1	-8	/	/	/
CCSc1nnc(NC(=O)c2ccc3ccccc3n2)s1	29	-9	13	33*
CC1CCCN(S(=O)(=O)c2coc(C(N)=O)c2)C1 (configuration not stated)	-18	-5	-2	-6
O=C(N/N=C/c1ccc(Br)cc1)c1ccccc1-n1cccc1	-16	-23	-1	31*
COCCCN1C(=O)C(=O)/C(=C(/O)c2ccc(C)cc2)C1c1ccccc1 (configuration not stated)	-31	0	4	-1
COc1ccccc1OCC(=O)Nc1sc2c(c1C(=O)NCC1CCCO1)CCC2 (configuration not stated)	-54	-15	-8	21
CC1CC(C)(C)N(C(=O)CSc2ccc(-c3ccc(F)cc3)nn2)c2ccccc21 (configuration not stated)	-4	-19	-23	37*
Cc1ccc(Cn2nnc3c(=O)n(Cc4ccccc4C)cnc32)cc1	-46	4	-1	4
CCCc1[nH]nc2c1C(c1ccc(OC(=O)N3CCOCC3)cc1)C(C#N)=C(N)O2 (configuration not stated)	-17	-11	7	-5
COc1ccc(Cn2cnc3c([N+](=O)[O-])c(C)c(C)cc32)cc1	-58	-12	-1	12
COc1cccc(/C=N/N2C(=O)CSC2=S)c1O	72*	-4	/	/
COc1ccc(-c2cn3c(n2)CCC3)cc1	-21	-16	-4	4
CCCn1c(SCc2ccon2)nc2ccccc2c1=O	-29	-7	3	10
OC(c1cccc(OCc2ccccc2)c1)c1nnc(-c2ccccc2)o1 (configuration not stated)	-47	-4	-1	56*
O=C(CSc1nc(C2CC2)nc2ccccc12)N1c2ccccc2Sc2ccccc21	-45	-15	23	18
Cc1cccc(CSc2cccc3cccnc23)c1	96*	-12	-8	1
COc1ccc(C2CC(=O)C(C=NCCN3CCN(C(C)=O)CC3)=C(O)C2)cc1 (configuration not stated)	-34	/	/	/
Cc1ccc(NC(=O)Nc2nc(-c3ccc(C)s3)cs2)cc1	-17	87*	-6	1
O=C(CCSc1nnc(-c2ccncc2)o1)Nc1ccccc1	-28	-6	1	3
CC(C)c1ccc(-c2cc(C(=O)NN3CCN(C)CC3)c3ccccc3n2)cc1	8	6	/	/
Oc1ccc2n[nH]nc2c1	-31	9	/	/
SMILES	Yeast growth inh	Yeast lifespan up	PostGolgi yeast	PostGolgi ctrl
CSc1nnc2c3ccccc3n(CCc3ccccc3)c2n1	-20	-4	0	18
O=C(c1cccs1)N1N=C(c2ccc(O)cc2)CC1c1ccccc1 (configuration not stated)	-19	2	/	/
CN1C(=O)/C(=N/OC(=O)c2ccccc2)c2ccccc21	100*	-14	-4	16
O=C(Nc1ccn(Cc2c(F)c(F)c(F)c(F)c2F)n1)c1ccc(COc2ccccc2Cl)cc1	-42	-26	0	0
CCOC(=O)C(C)Sc1nnc(Cc2cc(=O)[nH]c(=O)[nH]2)n1-c1ccc(OCC)cc1 (configuration not stated)	-20	-2	6	7
COc1ccc(/C=N/NC(=O)c2ccoc2C)cc1COc1ccc(Cl)cc1	12	-14	11	49*
COc1cccc(C(=O)Oc2ccc3c(C)cc(=O)oc3c2C(C)=O)c1	-29	2	/	/
Cc1c(NC(=O)C(=O)/C=C(\O)c2ccc(Cl)cc2)c(=O)n(-c2ccccc2)n1C	-41	79*	/	/
C=CCOc1ccc(C2C(C(=O)c3ccco3)=C(O)C(=O)N2CCCN(CC)CC)cc1 (configuration not stated)	-16	11	-1	3
O=C1c2ccccc2C(=O)c2c1oc(C(F)(F)F)c2C(=O)c1ccccc1	-40	-21	104*	56*
CCOC(=O)Cc1c(C)c2ccc(N(CC)CC)cc2oc1=O	-15	-26	46*	1
Oc1cccc(C=NCc2ccccc2)c1O	98*	-19	16	15
Cc1c(C(=O)N2CCN(CCc3ccccc3)CC2)oc2ccccc12	-56	-7	7	13
Cc1cc2ccccc2c(=O)[nH]1	-20	-14	8	-5
O=C(Nc1cccc(-c2nc3ncccc3o2)c1)c1cc2ccccc2o1	-23	-24	11	35*
CCNc1ccc(C2(O)C(=O)c3ccccc3C2=O)cc1	-30	1	/	/
Cc1[nH]n(-c2ccc(F)cc2)c(=O)c1C=Nc1ccc(S(=O)(=O)N(C)C)cc1	-59	10	/	/
Cc1ccc(CN2CCN(/N=C/c3cc(Br)ccc3O)CC2)cc1	-11	-9	74*	22
COc1ccc(C(=O)CSc2nnc(CNc3ccc(C)cc3C)n2Cc2ccco2)cc1	-72	10	1	15
COC(=O)C1=C(C)Nc2nc(SCc3ccccc3)[nH]c(=O)c2C1c1cccs1 (configuration not stated)	-37	13	/	/
CC1(C)CC(=O)C2=C(C1)OC(N)=C(C#N)C2c1ccc(OC(=O)N2CCOCC2)cc1 (configuration not stated)	-25	-7	-5	6
O=C(CCN1CCCCCC1)Nc1ccc(F)cc1	-58	64*	-4	23
Nc1c(Cl)ncnc1N/N=C/c1ccccn1	96*	-13	/	/
CCCc1cc(C(=O)N2CCN(c3ccccc3C)CC2)cs1	-11	-10	-10	38*
O=C(Nc1ccc(S(=O)(=O)N2CCCCC2)cc1)c1ccc(CN2CCc3ccccc3C2)cc1	-19	-4	-2	54*
SMILES	Yeast growth inh	Yeast lifespan up	PostGolgi yeast	PostGolgi ctrl
O=C(NCc1ccc2c(c1)OCO2)C1CCCN1C(=O)Nc1ccccc1 (configuration not stated)	-28	-10	33*	-1
C=CCN1C(=O)C(C)(C)N(C(C)=O)c2ccccc21	-31	28*	/	/
CC1CC2=C(NC(=S)NC2c2ccc(F)cc2)/C(=C/c2ccc(F)cc2)C1 (configuration not stated)	-6	-5	-2	39*
COc1ccc(NC(=O)c2c3c(nc4ccccc24)CCC3)cc1S(=O)(=O)N1CCOCC1	-37	-2	/	/
COc1ccccc1-c1nc(C#N)c(N2CCCCCC2)o1	-25	-15	-10	42*
Cc1cc(C)c2c(=O)n(CC(=O)N3CCC(Cc4ccccc4)CC3)sc2n1	0	-16	-1	45*
Cc1ccc(-c2nc(CSCC(=O)NCCN3CCN(Cc4ccccc4)CC3)c(C)o2)cc1	-39	-11	2	38*
